Source: PubChem BioAssay
Activity calls are given as the source filed them. Unless noted, no stated cut-off is given here; in the data, active means inhibition above about 30%; inactive means the rest.

Key:
[1] = reducers of endogenous Her2 protein level, primary screen, SKBR3 breast tumor cells, AlphaScreen, ATP viability (AID 461;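 active means Her2 level under about 52% in both replicate screens, with viability over 70% of control, limit read from the data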;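 on Her2 level: lower value means less Her2 protein in the cells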;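 on viability: percent of carrier control wells set as 100% viability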); conditions: 18-24 h, measured here: SKBR3 viability, ATP luminescence, at 10 µM
[2] = biological target: Receptor tyrosine-protein kinase erbB-2 (Homo sapiens) (UniProt P04626); test: as above; conditions: 18-24 h, at 10 µM, stronger effect = lower value
Sequence of Receptor tyrosine-protein kinase erbB-2 (Homo sapiens) (P04626 whole entry, looked up): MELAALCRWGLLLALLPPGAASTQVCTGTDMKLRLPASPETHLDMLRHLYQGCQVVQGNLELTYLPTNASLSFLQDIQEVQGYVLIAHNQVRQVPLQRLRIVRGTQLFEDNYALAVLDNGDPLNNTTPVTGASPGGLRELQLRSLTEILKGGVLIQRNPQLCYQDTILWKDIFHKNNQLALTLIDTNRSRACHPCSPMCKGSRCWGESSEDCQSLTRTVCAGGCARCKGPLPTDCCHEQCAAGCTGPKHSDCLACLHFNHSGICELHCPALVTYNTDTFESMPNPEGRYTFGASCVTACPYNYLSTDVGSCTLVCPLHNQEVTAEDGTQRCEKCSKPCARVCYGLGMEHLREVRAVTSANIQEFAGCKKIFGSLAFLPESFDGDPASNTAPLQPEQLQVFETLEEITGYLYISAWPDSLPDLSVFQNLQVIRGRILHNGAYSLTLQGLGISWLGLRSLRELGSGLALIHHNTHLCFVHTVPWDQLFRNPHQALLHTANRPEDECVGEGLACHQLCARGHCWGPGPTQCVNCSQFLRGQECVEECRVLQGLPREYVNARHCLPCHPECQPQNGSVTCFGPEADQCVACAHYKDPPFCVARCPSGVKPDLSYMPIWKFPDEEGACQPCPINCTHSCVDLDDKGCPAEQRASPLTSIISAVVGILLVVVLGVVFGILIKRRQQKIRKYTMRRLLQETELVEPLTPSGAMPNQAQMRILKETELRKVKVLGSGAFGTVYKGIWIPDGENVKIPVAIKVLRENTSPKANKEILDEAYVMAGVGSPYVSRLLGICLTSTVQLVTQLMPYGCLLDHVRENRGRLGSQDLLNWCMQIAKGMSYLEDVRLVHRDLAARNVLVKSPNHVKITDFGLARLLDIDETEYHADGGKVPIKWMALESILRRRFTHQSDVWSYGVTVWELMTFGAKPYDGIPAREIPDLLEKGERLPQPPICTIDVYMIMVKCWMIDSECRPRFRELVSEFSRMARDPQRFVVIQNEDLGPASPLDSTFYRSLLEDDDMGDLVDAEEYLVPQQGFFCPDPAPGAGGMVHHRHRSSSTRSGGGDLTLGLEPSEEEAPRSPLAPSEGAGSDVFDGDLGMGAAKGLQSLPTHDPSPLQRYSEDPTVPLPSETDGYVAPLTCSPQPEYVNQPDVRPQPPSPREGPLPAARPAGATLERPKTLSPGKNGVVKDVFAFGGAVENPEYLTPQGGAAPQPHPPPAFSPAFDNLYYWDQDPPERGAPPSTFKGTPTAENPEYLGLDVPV

[3] = SK-BR-3 cell growth inhibitors, pilot screen, 24 h, human (AID 572;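 active means viability at or below 10% of carrier control in both of two separate runs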;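 further: compound exposure lasted between 18 and 24 h rather than exactly 24 h; 100% = carrier-treated control wells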); conditions: SK-BR-3 viability, CellTiter-Glo luminescence, at 10 µM, stronger effect = lower value
[4] = HUVEC growth inhibition – cell-based, human, primary screen (AID 575;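 active means viability at or below 30% in both replicate assays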;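 further: 100% = median of untreated cell wells with 0.1% DMSO on each plate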); conditions: HUVEC proliferation, CellTiter-Glo luminescence, 72 h; at 10 µM; stronger effect = lower value
In short: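 Material: primary human umbilical vein endothelial cells / Schedule: 72 h exposure, 37 °C, 5% CO2, 30 min RT equilibration / Signal: ATP-based CellTiter-Glo luminescent read / Read-out basis: percent of median DMSO-control luminescence / Control set: 32 DMSO-only cell-control wells (high), 32 MePR drug-control wells (low) per plate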

[5] = growth inhibitors of H69AR lung tumor, primary screen, human, duplicate replicates (AID 580;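 active means viability at or under a set limit in both replicates, limit being median viability minus 3 SD, cut at about 48% in these data, passing the limit was not always enough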;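 further: 100% = mean luminescence of untreated wells and 0% = no signal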); conditions: H69AR lung tumor cells viability, ATP luminescence, 72 h; at 10 µM; stronger effect = lower value
[6] = reversal of MRP1-mediated doxorubicin resistance, pilot screen, H69AR cells, doxorubicin co-treatment (AID 601;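 active means viability loss from added drug above about 55%, and viability with drug at most 40%, in both replicates, limit read from the data, passing the limit was not always enough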); conditions: CellTiter-Glo, 72 h, at 10 µM; for differential viability (reversal): stronger effect = higher value
[7] = 384-well plate pilot, post-Golgi transport modulator project, inhibition of yeast transport mutant growth (AID 636; in the data active means inhibition above about 31%); conditions: absorbance 615 nm, about 18 h, stronger effect = higher value
[8] = growth suppression of yeast trafficking mutant, preliminary HTS, modulators of trafficking downstream of Golgi apparatus project, 1536-format plate, OD 615 nm (AID 637); conditions: yeast transport mutant growth, absorbance 615 nm, 18 h; stronger effect = higher value
[9] = H69AR cells + 2 uM doxorubicin, measured here: viability with 2 uM doxorubicin, stronger effect = lower value
[10] = H69AR cells, compound alone cytotoxicity

Structure (SMILES)	viability [1] [%]	Her2 level [2]	viability [3]	viability [4]	viability [5]	differential viability (reversal) ([6]; H69AR cells + 2 uM doxorubicin)	viability [6, 9] [%]	viability [6, 10] [%]	inhibition [7]	inhibition [8]
Cc1ccc(C(=O)N2CCN(C(=O)c3ccc(C)c(C)c3)C(C)C2)cc1C (stereo not given)	84.5	81% (inactive)	84.5% (inactive)	97.5% (inactive)	82.2% (inactive)	12.2% (inactive)	70	82.2	-4.61% (inactive)	-1.67% (inactive)
CCOC(=O)Cn1c(S(=O)(=O)Cc2ccccc2)nc2ccccc21	86	89.5% (inactive)	86% (inactive)	103% (inactive)	91.5% (inactive)	4.28% (inactive)	87.2	91.5	-0.13% (inactive)	-3% (inactive)
COc1ccc2c(c1OC)C(=O)OC2Nn1cncn1 (stereo not given)	95.5	96.5% (inactive)	95.5% (inactive)	109% (inactive)	103% (inactive)	3.5% (inactive)	99.3	103	-4.08% (inactive)	0.33% (inactive)
Cc1ccccc1-n1nnnc1SCC(=O)Nc1ccc(S(=O)(=O)N2CCCC2)cc1	70.5	100% (inactive)	70.5% (inactive)	94.6% (inactive)	85% (inactive)	-2.96% (inactive)	88	85	0.53% (inactive)	2.1% (inactive)
CC1CC(C)CN(CCCNC(=O)COc2cc(=O)n(C)c3ccccc23)C1 (stereo not given)	90	88% (inactive)	90% (inactive)	85.3% (inactive)	90.7% (inactive)	16.5% (inactive)	74.2	90.7	-3.73% (inactive)	-4.59% (inactive)
COc1cccc(-n2c(C)nc3c(cnn3-c3ccc(C)cc3)c2=O)c1	86	102% (inactive)	86% (inactive)	79.6% (inactive)	90.4% (inactive)	-12% (inactive)	102	90.4	0.66% (inactive)	-10.5% (inactive)
Cc1ccsc1C1C2=C(CCCC2=O)Nc2ncnn21 (stereo not given)	86	100% (inactive)	86% (inactive)	98% (inactive)	92.6% (inactive)	-7.12% (inactive)	99.7	92.6	-1.32% (inactive)	-1.31% (inactive)
CCOc1ccc(NC(=O)C2CC(=O)N(C(C)C)C2)cc1 (stereo not given)	103	82% (inactive)	103% (inactive)	114% (inactive)	99.7% (inactive)	7% (inactive)	92.7	99.7	-2% (inactive)	0.49% (inactive)
CCOc1ccc(CN2CCN(c3cc(C)nc4c5c(C)cc(C)nc5nn34)CC2)cc1	80	83.5% (inactive)	80% (inactive)	94.2% (inactive)	88.8% (inactive)	-3.18% (inactive)	92	88.8	-2.5% (inactive)	-4.36% (inactive)
CCOc1cc(C(=O)N(C)c2ccccc2)cc(OCC)c1OCC	108	131% (inactive)	108% (inactive)	96.4% (inactive)	89.2% (inactive)	-1.49% (inactive)	90.7	89.2	-5.64% (inactive)	-11.3% (inactive)
CCOC(=O)CNC(=O)CSc1ncnc2c1cnn2-c1ccccc1	87.5	94% (inactive)	87.5% (inactive)	97.4% (inactive)	102% (inactive)	6.58% (inactive)	95.1	102	-4% (inactive)	-2.26% (inactive)
CCOc1ccc(C(=O)N(Cc2ccc(N(C)C)cc2)C2CCS(=O)(=O)C2)cc1 (stereo not given)	114	121% (inactive)	114% (inactive)	101% (inactive)	88.1% (inactive)	-16.6% (inactive)	105	88.1	-1.18% (inactive)	2.79% (inactive)
CN(c1ccccc1C(N)=O)S(=O)(=O)c1ccccc1	105	86% (inactive)	105% (inactive)	101% (inactive)	92.7% (inactive)	7.05% (inactive)	85.7	92.7	-6.53% (inactive)	-0.48% (inactive)
Cn1c(CCNC(=O)c2ccco2)nc2cc(NC(=O)C3CCCCC3)ccc21	101	114% (inactive)	101% (inactive)	78.3% (inactive)	84.5% (inactive)	2.02% (inactive)	82.5	84.5	-8.49% (inactive)	-1.59% (inactive)
CC1Cc2ccccc2N1C(=O)CSc1nnc2n1C(C)(C)Cc1ccccc1-2 (stereo not given)	79	105% (inactive)	79% (inactive)	71.8% (inactive)	82.4% (inactive)	-7.96% (inactive)	90.4	82.4	-6.4% (inactive)	-7.3% (inactive)
Cc1cc(NC(c2cccnc2)c2c(C)[nH]c3ccccc23)no1 (stereo not given)	97	76% (inactive)	97% (inactive)	85.1% (inactive)	89% (inactive)	-8.09% (inactive)	97	89	-5.6% (inactive)	3.61% (inactive)

Structure (SMILES)	viability [1] [%]	Her2 level [2]	viability [3]	viability [4]	viability [5]	differential viability (reversal) ([6]; H69AR cells + 2 uM doxorubicin)	viability [6, 9] [%]	viability [6, 10] [%]	inhibition [7]	inhibition [8]
CCCC(=O)Nc1ccccc1-c1nnn(CC(=O)Nc2ccc(OCC)cc2)n1	108	87% (inactive)	108% (inactive)	62% (inactive)	89.1% (inactive)	-8.82% (inactive)	97.9	89.1	1.82% (inactive)	-4.75% (inactive)
CCCCc1nc(NCCNC(=O)c2ccco2)c(C#N)c2c1CSC(C)(C)C2	84.5	100% (inactive)	84.5% (inactive)	78.7% (inactive)	86.7% (inactive)	15.8% (inactive)	70.9	86.7	-5.2% (inactive)	-7.38% (inactive)
CCCS(=O)(=O)N1CCCC(C(=O)N2CCC(Cc3ccccc3)CC2)C1 (stereo not given)	91.5	96.5% (inactive)	91.5% (inactive)	85.9% (inactive)	98.7% (inactive)	1.65% (inactive)	97.1	98.7	-1.32% (inactive)	4.92% (inactive)
Cc1ccc(S(=O)(=O)N2CCC(C(=O)NCCN3CCCCCC3)CC2)cc1	91	93.5% (inactive)	91% (inactive)	108% (inactive)	103% (inactive)	18.1% (inactive)	84.6	103	0.13% (inactive)	2.13% (inactive)
Cc1ccc(S(=O)(=O)N2C(=O)CCC2C(=O)Nc2ccc3c(c2)OCCO3)cc1 (stereo not given)	109	96.5% (inactive)	109% (inactive)	93.6% (inactive)	89.7% (inactive)	-4.12% (inactive)	93.8	89.7	-1.69% (inactive)	-1.67% (inactive)
Cc1ccccc1NS(=O)(=O)c1cc(S(C)(=O)=O)ccc1Cl	96	98.5% (inactive)	96% (inactive)	110% (inactive)	94.4% (inactive)	3.12% (inactive)	91.3	94.4	-2.4% (inactive)	-4.29% (inactive)
O=C(O)c1cc2nc(-c3ccc(F)cc3)cc(C(F)(F)F)n2n1	94	118% (inactive)	94% (inactive)	82% (inactive)	93.2% (inactive)	4% (inactive)	89.2	93.2	-2.24% (inactive)	-1% (inactive)
c1ccc(Cn2nnc3c(N4CCC5(CC4)OCCO5)ncnc32)cc1	105	92.5% (inactive)	105% (inactive)	103% (inactive)	90.7% (inactive)	-8.68% (inactive)	99.3	90.7	-1.05% (inactive)	4.03% (inactive)
COc1cc2c(c(OC)c1)C(c1ccncc1)CC(=O)N2 (stereo not given)	89	96.5% (inactive)	89% (inactive)	91.7% (inactive)	111% (inactive)	21.4% (inactive)	89.8	111	1.73% (inactive)	-5.57% (inactive)
C=C(C)CSc1nnc(-c2cccc(S(=O)(=O)N(C)C)c2)n1-c1cc(OC)ccc1OC	75	93.5% (inactive)	75% (inactive)	95.4% (inactive)	95.9% (inactive)	4.91% (inactive)	90.9	95.9	-3.55% (inactive)	-2.55% (inactive)
CCSc1nnc(NC(=O)c2csc(C)c2)s1	95	83.5% (inactive)	95% (inactive)	81.2% (inactive)	87.7% (inactive)	-7.62% (inactive)	95.3	87.7	-2.27% (inactive)	-5.41% (inactive)
Cc1ccc(C)c(N(CC(=O)NCc2ccco2)C(=O)CCC(=O)Nc2ccccn2)c1	93	92% (inactive)	93% (inactive)	81.8% (inactive)	68.6% (inactive)	-5.34% (inactive)	74	68.6	-3.25% (inactive)	-1.43% (inactive)
CCN1CCCC1CNC(=O)CS(=O)(=O)Cc1nc(-c2ccccc2C)oc1C (stereo not given)	97	92.5% (inactive)	97% (inactive)	83% (inactive)	88.1% (inactive)	0.015% (inactive)	88.1	88.1	-3.6% (inactive)	1.64% (inactive)
CCSc1nnc(NC(=O)CCNS(=O)(=O)c2cc(Br)cnc2N)s1	79.5	107% (inactive)	79.5% (inactive)	76.8% (inactive)	107% (inactive)	1.07% (inactive)	106	107	-1.04% (inactive)	-0.82% (inactive)
C=CCOc1ccc(/C=N/n2cncn2)cc1OC	85	112% (inactive)	85% (inactive)	103% (inactive)	94.6% (inactive)	8.46% (inactive)	86.2	94.6	9.86% (inactive)	16.8% (inactive)
